This sample holds only a part of the variants without activity.
B1: tRNA (parent)
chain: GUUCCGUUGGCGUAAUGGUAACGCGUCUCCCUCCUAAGGAGAAGACUGCGGGUUCGAGUCCCGUACGGAACG

Variants of: B1
Assay: yeast fitness relative to wild type (ratio to wild type); higher = fitter; tRNA-Arg(CCU), competitive growth, 37 C, YPD
Procedure, shortened: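 A pool of Saccharomyces cerevisiae strains, each with a tRNA-Arg(CCU) gene variant at the native genomic locus, was competed in YPD at 37°C for 24 hours across six parallel replicates. The variants had been chemically synthesised at a 3% per-site mutation rate over 69 sites, and gene amplicons before and after competition were read by 100-nucleotide paired-end sequencing. Darwinian fitness relative to wild type rested on changes in genotype frequencies. Genotypes required ≥ 100 starting reads, and estimates < 0.5 were set to 0.5.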

Point of comparison: U13C U16G A43U, yeast fitness 1.02. Against it:
- U13C G41C A70C — lower, 0.566
- U13C C22G C24U A37C G51C C55U A69C A70U — lower, ≤ 0.5
- A14C A20G A36G C55U G68C — lower, ≤ 0.5
- U13C A15U C27U A69U — lower, ≤ 0.5
- U13C G41C — lower, 0.761
- U13G G25A U59C — lower, 0.681
- U13C U16A A57U — lower, ≤ 0.5
- A14C A42U C55G U59A — lower, 0.612
- U13G U35C A70U — lower, 0.508
- U13G C27U C31U C34G A40G G63C — lower, ≤ 0.5
- U13C C34G A40U A45C A57C C61U — lower, ≤ 0.5
- A14C A21U C24A A37U A45U — lower, ≤ 0.5
- U13G C24U G56A — lower, 0.612
- U13A G41A G67A — lower, 0.546
- U13C C31A C55A — lower, 0.565
- U13C C22A U32A A36G A43U — lower, ≤ 0.5
- U13G A65C A70G — lower, 0.619
- U13C G23C C62A — lower, ≤ 0.5
- U13G C22G C27A C61U — lower, ≤ 0.5
- U13G C22G G63C G67A — lower, ≤ 0.5
- A14C A20G C22U C49G G56C — lower, ≤ 0.5
- U13G A20U A69U — lower, 0.708
- U13G U32C C33U C62U A65G — lower, ≤ 0.5
- U13A G48C C55G C66A — lower, 0.584
- U13C A14G — lower, 0.704
- U13C C27G — lower, 0.544
- U13C A43U C66U — lower, 0.705
- U13G A43G U53A — lower, 0.57
- U13A G67C — lower, 0.945
- A14C A45C C49G U54C C66U — lower, ≤ 0.5
- U13G A40U C62A — lower, 0.52
- U13A U26G C27A G39C A42G G51C — lower, ≤ 0.5
- U13G G18C C30U C33G U47G — lower, 0.578
- U13C C24G G67C — lower, ≤ 0.5
- U13C G17A A43U — lower, 0.523
- U13C U53C — lower, 0.727
- U13C U53A — lower, 0.674
- A14C A20U C66U — lower, ≤ 0.5
- U13C A69U — higher, 1.07
- A14C A15C G25C A57C C62G A69G — lower, ≤ 0.5
- A14C A42G A57U — lower, ≤ 0.5
- U13G C31U U35A — lower, 0.51
- U13A G63A — lower, 0.853
- U13C A43U G56A — lower, 0.797
- U13G U16C A42U G44A C49A — lower, ≤ 0.5
- U13C G38C — lower, 0.644
- U13A G56A — lower, 0.927
- U13C U59C C66U G67U — lower, 0.576
- U13C A20G C46U U47A — lower, ≤ 0.5
- U13C C27G U35G C49G A57C — lower, ≤ 0.5
- U13G A36U A40C — lower, ≤ 0.5
- A14C A20C C34A A42U — lower, ≤ 0.5
- A14C A20U G25C A43C C66U — lower, ≤ 0.5
- U13C A57U U59A A69G — lower, 0.561
- U13C G48A — lower, 0.853
- U13C A20G A37U C61A — lower, ≤ 0.5
- U13C A15C C22U C34A C66A — lower, ≤ 0.5
- U13A G48C C55G — lower, 0.554
- U13C C24G — lower, 0.672
- U13C C31U A69U — lower, 0.835
- A14C A43C A57G C66U — lower, ≤ 0.5
- U13C A37C U53C — lower, 0.599
- A14C A40G — lower, 0.596
- A14C A40U — lower, 0.587
- U13C G38A C49U — lower, ≤ 0.5
- A14C A57C — lower, 0.516
- U13C A36C C66U — lower, ≤ 0.5
- U13C A20G C49A U59C C62U A65U A70C — lower, 0.53
- U13G U28G A57U A65C A69C — lower, ≤ 0.5
- U13G C24U G44A G58C — lower, 0.508
- U13C C27G A40U C66U — lower, 0.538
- U13C G23A G63A A70U — lower, 0.527
- U13A U32C A65C — lower, 0.539
- U13C C22G — lower, 0.709
- U13C C22A — lower, 0.791
- U13C G23C A36C G39A A43G — lower, ≤ 0.5
- U13C A37U — lower, 0.543
- U13C G25A C33G G41C C61G A65U — lower, ≤ 0.5
- U13G A14U G17A — lower, ≤ 0.5
- A14C A21U A45C A57G — lower, ≤ 0.5
- U13A U59C C66A — lower, ≤ 0.5
- A14C A42C U47C — lower, ≤ 0.5
- U13G C22U C31A C55U G63A A69C — lower, ≤ 0.5
- U13A U47C A69U — lower, 0.743
- A14C A42G U47C — lower, ≤ 0.5
- U13G C31G A43U C46G A70U — lower, ≤ 0.5
- U13G C46U A65G — lower, 0.773
- U13G C34U A37U — lower, ≤ 0.5
- U13C G23C U47C — lower, ≤ 0.5
- U13G A20G U53G C66U — lower, ≤ 0.5
- U13C U16G — lower, 0.865
- A14C C22A A37U — lower, 0.646
- U13C A65G — lower, 0.956
- U13C C27U G52A U53A C66U — lower, ≤ 0.5
- U13C G44A C49U — lower, 0.799
- U13C A45U — lower, 0.929
- U13C A45C — lower, 0.853
- A14C A21C — lower, 0.609
- A14C A21G — lower, 0.713
- A14C A15U G17A C27U U32C U35G — lower, ≤ 0.5
- U13C C33A G41A A45C U59C A65U — lower, ≤ 0.5
- U13G A37C U47A A70G — lower, ≤ 0.5
- U13A U28A C30G C46U G56C — lower, ≤ 0.5
- U13G A43C U54A A57G — lower, ≤ 0.5
- A14C A20G G23A C29U U35C C55G — lower, ≤ 0.5
- U13C G18C — lower, 0.618
- U13C A40U C62A — lower, 0.557
- U13C G67A — lower, 0.848
- U13C G67U — lower, 0.719
- U13C G67C — lower, 0.771
- U13C C31U A70C — lower, 0.756
- U13C G63C — lower, 0.742
- U13A G50C A70U — lower, ≤ 0.5
- U13G U28A C30A — lower, ≤ 0.5
- U13A U16A C24G C33G — lower, ≤ 0.5
- A14C A45U G48A C66G — lower, ≤ 0.5
- U13C A15G G39A — lower, 0.593
- U13C A57U — lower, 0.753
- U13G A36C C46U — lower, ≤ 0.5
- A14C A40U A43C — lower, 0.564
- U13C C22U G38C G51A A57C — lower, ≤ 0.5
- U13G C30U U32C — lower, 0.686
- U13A U47A C60A A69C — lower, 0.525
- U13G A42C U54A G67C A69U — lower, ≤ 0.5
- U13C G18A C46G U47A C49U C55G A57C — lower, ≤ 0.5
- A14C A43U G63C — lower, ≤ 0.5
- U13G C22U C31A — lower, 0.552
- U13G G17U U28A G41C U64G — lower, ≤ 0.5
- U13A G50C — lower, 0.653
- U13C G18A A43U — lower, 0.627
- U13C G23C C29G A43U G50A A65C — lower, ≤ 0.5
- U13C A20C C22U C60G — lower, ≤ 0.5
- U13A U16A U54A A65G — lower, ≤ 0.5
- U13G U54C G56A — lower, 0.563
- U13G A40G C61U G63C — lower, ≤ 0.5
- U13G C27A — lower, 0.628
- A14C A21C C46A — lower, 0.604
- A14C A36U A37G G52A A65U A70C — lower, ≤ 0.5
- U13A U32A A37U — lower, ≤ 0.5
- U13G C22U G25A C31A — lower, 0.601
- A14C A42U C60G A70G — lower, ≤ 0.5
- A14C A45U A70G — lower, 0.561
- U13C A20U G39C A43C C49A U53A — lower, ≤ 0.5
- U13G A15C C30G C34A U35A U53C A57U C60G — lower, 0.564
- A14C A57G A69U — lower, ≤ 0.5
- U13C C29G A36G G41A G48C A57U — lower, ≤ 0.5
- A14C A37G A45C — lower, ≤ 0.5
- U13C C61U — lower, 0.928
- U13C A36U U64C — lower, ≤ 0.5
- U13G A20U A65C — lower, 0.594
- A14C A36G A69C — lower, ≤ 0.5
- U13G A65G C66A — lower, ≤ 0.5
- U13A U19A C24G C27U C33G G52C — lower, ≤ 0.5
- U13A U28A G63A G67A — lower, ≤ 0.5
- A14C A36G C62U — lower, ≤ 0.5
- A14C A36G C62A — lower, ≤ 0.5
- U13A U32C G67A A70G — lower, 0.547
- U13C A15G — lower, 0.903
- U13C U47G — lower, 0.625
- U13A G68U — lower, 0.824
- A14C A37G A57G — lower, 0.625
- A14C A43G U59C C62A — lower, ≤ 0.5
- U13G C60U — lower, 0.747
- A14C A36G G41A G48C U59C — lower, 0.7
- A14C A40C G41C C55A A70U — lower, ≤ 0.5
- U13G C61U A70G — lower, 0.618

Source: the RNAGym collection of RNA variant scans (doi:10.1126/science.aae0568)
